Data reported in ChEMBL document CHEMBL4765486, “Novel Nonsecosteroidal Vitamin D Receptor Modulator Combined with Gemcitabine Enhances Pancreatic Cancer Therapy through Remodeling of the Tumor Microenvironment” (J Med Chem, 2021).
The source made the active and inactive calls.

Tests used:
LTC-14 [1] = experiment: Inhibition of rat LTC-14 cell activation assessed decrease in TGF-beta1 induced Colla1 mRNA expression at 0.5 uM incubated for 24 hrs by q-PCR analysis; type: functional
How it was run: (§1)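 Immortalized rat PSC line LTC-14, about 1×10^5 cells per well, was grown 24 h at 37 °C in 5% CO2. Cells then received compound (0.5 μM) plus TGF-β1 for 24 h; TGF-β1 is stated as 0.5 ng/mL in the text and 5 ng/mL in the methods. Col1a1 and Acta2 mRNA were measured by RT-qPCR. Mean ± SD versus TGF-β1 alone.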

LTC-14 [2] = experiment: Inhibition of rat LTC-14 cells activation assessed decrease in TGF-beta1 induced collagen 1 protein expression at 0.5 uM incubated for 24 hrs by Western blot analysis; type: functional, cell-based
How it was run: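 LTC-14 cells were treated for 24 h with compound (0.5 μM) plus TGF-β1 (0.5 ng/mL in the text, 5 ng/mL in the methods). Lysates were run on 10% SDS-PAGE, transferred to PVDF and probed with rabbit anti-collagen I, with β-actin as reference. Bands were quantified by densitometry versus TGF-β1 alone.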

[3] = target: T1, Vitamin D3 receptor (Homo sapiens) (UniProt P11473); experiment: Binding affinity to VDR (unknown origin) at 1 uM by fluorescence polarization assay relative to calcipotriol
T1 sequence (whole entry): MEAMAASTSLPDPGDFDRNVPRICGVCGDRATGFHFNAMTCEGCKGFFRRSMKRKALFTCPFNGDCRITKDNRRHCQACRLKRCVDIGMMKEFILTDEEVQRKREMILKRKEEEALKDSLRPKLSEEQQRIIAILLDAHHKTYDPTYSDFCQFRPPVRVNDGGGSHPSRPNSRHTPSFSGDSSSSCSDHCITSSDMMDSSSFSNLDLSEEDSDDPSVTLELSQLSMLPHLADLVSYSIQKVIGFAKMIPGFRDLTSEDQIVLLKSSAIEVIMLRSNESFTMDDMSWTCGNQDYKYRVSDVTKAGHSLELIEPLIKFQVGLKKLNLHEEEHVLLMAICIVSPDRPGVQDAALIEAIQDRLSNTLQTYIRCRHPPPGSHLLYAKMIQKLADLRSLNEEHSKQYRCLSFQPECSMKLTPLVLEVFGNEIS
How it was run: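 PolarScreen VDR competitor fluorescence polarization assay with compounds at 1 μM in triplicate. Read-out used 535 nm excitation and 590 nm emission filters.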

[4] = Cytotoxicity against rat LTC-14 cells assessed as reduction in cell proliferation incubated for 24 hrs by MTT assay; type: cell-based; conditions: LTC-14, 24 h
LTC-14 [5] = experiment: Inhibition of rat LTC-14 cells activation assessed decrease in TGF-beta1 induced Acta2 mRNA expression at 0.5 uM incubated for 24 hrs by q-PCR analysis; type: functional, cell-based; how it was run: as §1

Compound	RBA ([3]; filed as agonist) [%]	RBA [3]	inhibition (LTC-14 [1])	inhibition (LTC-14 [2])	IC50 [4] [µM]	inhibition (LTC-14 [5])
CCn1cc(C(CC)(CC)c2ccc(OCC(C)O)c(C)c2)cc1C(=O)NCCCN1CCOCC1 (stereo not given)	71	–	Active	Active	> 10	Active
CCn1c(C(=O)NCCN2CCOCC2)ccc1C(CC)(CC)c1ccc(OCCC(C)(C)O)c(C)c1	–	18%	Active	Active	> 10	Active
CCN(CC)CCNC(=O)c1cc(C(CC)(CC)c2ccc(OCCCCC(O)(CC)CC)c(C)c2)cn1CC	41	–	Active	Active	> 10	Active
CCN(CC)CCCNC(=O)c1cc(C(CC)(CC)c2ccc(OCCCCC(C)(C)O)c(C)c2)cn1CC	–	33%	Active	Active	> 10	Active
CCN(CC)CCCNC(=O)c1cc(C(CC)(CC)c2ccc(OCCCCCC(C)(C)O)c(C)c2)cn1CC	–	inactive	Active	Active	> 10	Active
CCn1cc(C(CC)(CC)c2ccc(OCC(C)O)c(C)c2)cc1C(=O)NCCN(C)C (stereo not given)	70	–	Active	Active	> 10	Active
CCn1cc(C(CC)(CC)c2ccc(OCC(C)O)c(C)c2)cc1C(=O)NCC1CCCO1 (stereo not given)	60	–	Active	Active	> 10	Active
CCn1c(C(=O)NCCCN2CCN(C)CC2)ccc1C(CC)(CC)c1ccc(OCCC(C)(C)O)c(C)c1	54	–	Active	Active	> 10	Active
CCN(CC)CCNC(=O)c1cc(C(CC)(CC)c2ccc(OCCC(O)(CC)CC)c(C)c2)cn1CC	80	–	Active	Active	> 10	Active
CCn1cc(C(CC)(CC)c2ccc(OCC(C)O)c(C)c2)cc1C(=O)NCCCN(CCO)CCO (stereo not given)	70	–	Active	Active	> 10	Active
CCN(CC)CCCNC(=O)c1cc(C(CC)(CC)c2ccc(OCCCC(O)(CC)CC)c(C)c2)cn1CC	46	–	Active	Active	> 10	Active
CCN(CC)CCCNC(=O)c1cc(C(CC)(CC)c2ccc(OCCCCC(O)(CC)CC)c(C)c2)cn1CC	–	27%	Active	Active	> 10	Active
CCN(CC)CCCNC(=O)c1cc(C(CC)(CC)c2ccc(OCCC(O)(CC)CC)c(C)c2)cn1CC	51	–	Active	Active	> 10	Active
CCN(CC)CCCNC(=O)c1cc(C(CC)(CC)c2ccc(OCCCC(C)(C)O)c(C)c2)cn1CC	–	24%	Active	Active	> 10	Active
CCN(CC)CCNC(=O)c1cc(C(CC)(CC)c2ccc(OCC(C)O)c(C)c2)cn1CC (stereo not given)	–	inactive	Active	Active	> 10	Active
CCN(CC)CCNC(=O)c1cc(C(CC)(CC)c2ccc(OCCCC(O)(CC)CC)c(C)c2)cn1CC	–	31%	Active	Active	> 10	Active
CCN(CC)CCCNC(=O)c1cc(C(CC)(CC)c2ccc(OCC(O)C3CC3)c(C)c2)cn1CC (stereo not given)	40	–	Active	Active	> 10	Active
CCn1c(C(=O)NCCCN2CCOCC2)ccc1C(CC)(CC)c1ccc(OCCC(C)(C)O)c(C)c1	63	–	Active	Active	> 10	Active
CCn1cc(C(CC)(CC)c2ccc(OCC(C)O)c(C)c2)cc1C(=O)NCC1CCOCC1 (stereo not given)	67	–	Active	Active	> 10	Active
CCn1cc(C(CC)(CC)c2ccc(OCC(C)O)c(C)c2)cc1C(=O)NCCN1CCOCC1 (stereo not given)	–	36%	Active	Active	> 10	Active
CCn1c(C(=O)NCC2CCCO2)ccc1C(CC)(CC)c1ccc(OCCC(C)(C)O)c(C)c1 (stereo not given)	59	–	Active	Active	> 10	Active
CCN(CC)CCCNC(=O)c1cc(C(CC)(CC)c2ccc(OCCCCCC(O)(CC)CC)c(C)c2)cn1CC	–	32%	Active	Active	> 10	Active
CCn1cc(C(CC)(CC)c2ccc(OCC(C)O)c(C)c2)cc1C(=O)NCCCN1CCN(C)CC1 (stereo not given)	62	–	Active	Active	> 10	Active

Now from value to compound, other results behind:

RBA ([3]; filed as agonist) [%]	RBA [3]	Compound	inhibition (LTC-14 [1])	inhibition (LTC-14 [2])	IC50 [4] [µM]	inhibition (LTC-14 [5])
–	39%	CCN(CC)CCCNC(=O)c1ccc(C(CC)(CC)c2ccc(OCC(O)C3CC3)c(C)c2)n1CC (stereo not given)	Active	Active	> 10	Active
–	20%	CCN(CC)CCCNC(=O)c1ccc(C(CC)(CC)c2ccc(OCCCCCC(C)(C)O)c(C)c2)n1CC	Active	Active	> 10	Active
78	–	CCN(CC)CCCNC(=O)c1cc(C(CC)(CC)c2ccc(OCC(C)O)c(C)c2)cn1CC (stereo not given)	Active	Active	> 10	Active
64	–	CCC(O)COc1ccc(C(CC)(CC)c2cc(C(=O)NCCCN(CC)CC)n(CC)c2)cc1C (stereo not given)	Active	Active	> 10	Active
54	–	CCCC(O)(CCC)CCOc1ccc(C(CC)(CC)c2ccc(C(=O)NCCCN(CC)CC)n2CC)cc1C	Active	Active	> 10	Active
–	inactive	CCN(CC)CCCNC(=O)c1ccc(C(CC)(CC)c2ccc(OCCCCC(O)(CC)CC)c(C)c2)n1CC	Active	Active	> 10	Active
–	33%	CCN(CC)CCCNC(=O)c1ccc(C(CC)(CC)c2ccc(OCCCC(C)(C)O)c(C)c2)n1CC	Active	Active	> 10	Active
59	–	CCN(CC)CCCNC(=O)c1cc(C(CC)(CC)c2ccc(OCC(O)c3ccccc3)c(C)c2)cn1CC (stereo not given)	Active	Active	> 10	Active
75	–	CCN(CC)CCCNC(=O)c1ccc(C(CC)(CC)c2ccc(OCC(O)c3ccccc3)c(C)c2)n1CC (stereo not given)	Active	Active	> 10	Active
–	26%	CCN(CC)CCCNC(=O)c1ccc(C(CC)(CC)c2ccc(OCCCCC(C)(C)O)c(C)c2)n1CC	Active	Active	> 10	Active
–	38%	CCN(CC)CCNC(=O)c1ccc(C(CC)(CC)c2ccc(OCCCC(O)(CC)CC)c(C)c2)n1CC	Active	Active	> 10	Active
–	28%	CCC(O)COc1ccc(C(CC)(CC)c2ccc(C(=O)NCCCN(CC)CC)n2CC)cc1C (stereo not given)	Active	Active	> 10	Active
–	30%	CCN(CC)CCCNC(=O)c1ccc(C(CC)(CC)c2ccc(OCC(C)O)c(C)c2)n1CC (stereo not given)	Active	Active	> 10	Active
